Activity calls are given as the source filed them.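 How the source made its calls: active means inhibition of 30% or more at any tested concentration; inactive means the rest.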
The compounds below were run against Leucine aminopeptidase (Plasmodium falciparum (isolate 3D7)) (UniProt Q8IL11) (assay: PFM17LAP inhibitors, dose response, selectivity assay for PFM1AAP inhibitor project, biochemical, QFRET, H-Leu-NHMec substrate, set 3 (AID 624164)). Conditions: purified rPFM17LAP, H-Leu-NHMec fluorogenic cleavage.
In short: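 Material: recombinant PFM17LAP enzyme / Quantity: enzyme 5 µg/mL / Schedule: enzyme reaction with compound, 90 min at room temperature / Technique: fluorescence of released NHMec, excitation 370 nm, emission 460 nm / Reagent: H-Leu-NHMec 0.1 mM / Compound: ten twofold doses from 100 µM, 2% DMSO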

Chain of Leucine aminopeptidase (Plasmodium falciparum (isolate 3D7)) (Q8IL11 whole entry, looked up): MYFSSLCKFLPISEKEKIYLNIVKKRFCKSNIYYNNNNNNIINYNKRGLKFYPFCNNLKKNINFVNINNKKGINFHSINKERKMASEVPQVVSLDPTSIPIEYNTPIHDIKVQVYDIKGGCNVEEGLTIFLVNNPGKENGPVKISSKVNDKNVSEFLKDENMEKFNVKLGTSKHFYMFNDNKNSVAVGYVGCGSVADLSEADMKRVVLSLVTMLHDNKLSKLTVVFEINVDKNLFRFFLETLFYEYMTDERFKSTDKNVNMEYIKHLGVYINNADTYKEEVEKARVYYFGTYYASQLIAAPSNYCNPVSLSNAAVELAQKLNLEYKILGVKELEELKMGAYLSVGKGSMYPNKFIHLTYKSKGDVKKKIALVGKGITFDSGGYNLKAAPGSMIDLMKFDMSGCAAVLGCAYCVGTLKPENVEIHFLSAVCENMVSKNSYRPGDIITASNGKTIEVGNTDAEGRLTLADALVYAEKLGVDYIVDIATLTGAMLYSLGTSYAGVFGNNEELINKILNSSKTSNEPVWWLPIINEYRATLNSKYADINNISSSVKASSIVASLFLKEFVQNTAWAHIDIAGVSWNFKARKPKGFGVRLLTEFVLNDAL

SMILES | IC50 [µM]
O=C(NCc1ccc(F)cc1)C1CCN(S(=O)(=O)c2ccc(Cl)s2)CC1 | 43.6
O=C(NCc1cccc(F)c1)C1CCN(S(=O)(=O)c2ccc(Br)s2)CC1 | 24.7
O=C(NCc1ccc(F)cc1)C1CCN(S(=O)(=O)c2ccc(Br)s2)CC1 | 44.3
O=C(NCc1cccc(F)c1)C1CCN(S(=O)(=O)c2ccc(Br)cc2)CC1 | 50.6
O=C(NCc1cccc(F)c1)C1CCN(S(=O)(=O)c2ccc(Cl)s2)CC1 | 50
O=C(NCc1ccccc1F)C1CCN(S(=O)(=O)c2ccc(Br)cc2)CC1 | 82.3
O=C(NCc1ccccc1F)C1CCN(S(=O)(=O)c2ccc(Br)s2)CC1 | 28.5
O=C(NCc1ccc2c(c1)OCO2)C1CCN(S(=O)(=O)c2ccc(Cl)s2)CC1 | 35.4
O=C(NCc1ccc2c(c1)OCO2)C1CCN(S(=O)(=O)c2ccc(Br)s2)CC1 | 16.4
O=C(NCc1ccccc1F)C1CCN(S(=O)(=O)c2ccc(Cl)s2)CC1 | 50

Same assay, conditions: purified rPFM17LAP, H-Leu-NHMec fluorogenic cleavage; at 50 µM (top of the series)

SMILES | inhibition
O=C(NCc1ccc2c(c1)OCO2)C1CCN(S(=O)(=O)c2sccc2Br)CC1 | inactive

Same assay, conditions: purified rPFM17LAP, H-Leu-NHMec fluorogenic cleavage; at 100 µM (top of the series)

SMILES | inhibition
O=C(Nc1ccc2c(c1)OCO2)C1CCN(S(=O)(=O)c2ccc(Br)cc2)CC1 | inactive
O=C(NCc1ccc2c(c1)OCO2)C1CCN(S(=O)(=O)c2cc(Br)c(Br)s2)CC1 | inactive
O=C(NCCc1ccc2c(c1)OCO2)C1CCN(S(=O)(=O)c2sccc2Br)CC1 | inactive
O=C(NCc1ccc(F)cc1)C1CCN(S(=O)(=O)c2ccc(Br)cc2)CC1 | inactive
O=C(NCc1ccc(F)cc1)C1CCN(S(=O)(=O)c2cc(Br)c(Br)s2)CC1 | inactive
O=C(Nc1ccc2c(c1)OCO2)C1CCN(S(=O)(=O)c2ccc(Br)s2)CC1 | inactive
O=C(NCc1ccc(F)cc1)C1CCN(S(=O)(=O)c2sccc2Br)CC1 | inactive
O=C(Nc1ccc2c(c1)OCO2)C1CCN(S(=O)(=O)c2ccc(Cl)s2)CC1 | inactive
O=C(NCCc1ccc2c(c1)OCO2)C1CCN(S(=O)(=O)c2ccc(Cl)s2)CC1 | inactive
O=C(NCc1ccccc1F)C1CCN(S(=O)(=O)c2sccc2Br)CC1 | inactive
O=C(NCc1ccccc1F)C1CCN(S(=O)(=O)c2cc(Br)c(Br)s2)CC1 | inactive
O=C(NCCc1ccc2c(c1)OCO2)C1CCN(S(=O)(=O)c2ccc(Br)s2)CC1 | inactive
O=C(Nc1ccc2c(c1)OCO2)C1CCN(S(=O)(=O)c2cc(Br)c(Br)s2)CC1 | inactive
O=C(NCc1cccc(F)c1)C1CCN(S(=O)(=O)c2cc(Br)c(Br)s2)CC1 | inactive
O=C(NCc1cccc(F)c1)C1CCN(S(=O)(=O)c2sccc2Br)CC1 | inactive
O=C(Nc1ccc2c(c1)OCO2)C1CCN(S(=O)(=O)c2sccc2Br)CC1 | inactive
O=C(NCCc1ccc2c(c1)OCO2)C1CCN(S(=O)(=O)c2cc(Br)c(Br)s2)CC1 | inactive
O=C(NCCc1ccc2c(c1)OCO2)C1CCN(S(=O)(=O)c2ccc(Br)cc2)CC1 | inactive
O=C(NCc1ccc2c(c1)OCO2)C1CCN(S(=O)(=O)c2ccc(Br)cc2)CC1 | inactive

Reference: PubChem BioAssay AID624164 (Southern Research Specialized Biocontainment Screening …, 2012)
